Laboratory results: ChEMBL document CHEMBL1154198, “Chemical genetics of Plasmodium falciparum” (Nature, 2010)

How the values were obtained:
[1] = ST_JUDE: Cytotoxicity using luciferase to measure ATP as an indicator of the viability of human foreskin fibroblast cells (BJ); type: toxicity, cell-based
[2] = tested on: Trypanosoma brucei; test: ST_JUDE: Cytotoxicity using luciferase to measure ATP as an indicator of the viability of Trypanosoma brucei; type: functional, organism-based
[3] = tested on: Plasmodium falciparum; test: ST_JUDE: Cytotoxicity against Plasmodium falciparum 3D7; type: functional, organism-based
Outline: (§1)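 Asexual P. falciparum grown in human erythrocytes, exposed to compounds for 72 h, and growth read as the DNA quantity in treated versus control cultures. Dose-response run at 12 concentrations from 10 μM to 5 nM.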

[4] = tested on: Plasmodium falciparum; test: ST_JUDE: Cytotoxicity against Plasmodium falciparum SB-A6; type: functional, organism-based
[5] = tested on: Plasmodium falciparum; test: ST_JUDE: Cytotoxicity against Plasmodium falciparum W2; type: functional, organism-based
[6] = tested on: Leishmania major; test: ST_JUDE: Cytotoxicity using Alamar Blue to measure viability of Leishmania major; type: functional, organism-based
Outline: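 L. major promastigotes; drug susceptibility read with Alamar Blue.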

[7] = ST_JUDE: Cytotoxicity using luciferase to measure ATP as an indicator of the viability of human epithelial embryonic kidney cells (HEK293); type: toxicity, cell-based
[8] = tested on: Plasmodium falciparum; test: ST_JUDE: Plasmodium falciparum K1 EC50 (uM) as measured by SYBR green dye; type: functional, organism-based
[9] = tested on: Plasmodium falciparum; test: ST_JUDE: Plasmodium falciparum 3D7 EC50 (uM) as measured by SYBR green dye; type: functional, organism-based
[10] = tested on: Plasmodium falciparum; test: ST_JUDE: Cytotoxicity against Plasmodium falciparum Dd2; type: functional, organism-based
[11] = tested on: Plasmodium falciparum; test: ST_JUDE: Cytotoxicity against Plasmodium falciparum K1; type: functional, organism-based; outline: as §1
[12] = tested on: Plasmodium falciparum; test: ST_JUDE: Cytotoxicity against Plasmodium falciparum V1/S; type: functional, organism-based
[13] = ST_JUDE: Cytotoxicity using luciferase to measure ATP as an indicator of the viability of human epithelial hepatocellular carcinoma cells (HepG2); type: toxicity, cell-based
[14] = tested on: Toxoplasma gondii; test: ST_JUDE: Growth inhibition of to Toxoplasma gondii, in human U-2OS cells, as measured by luciferase.; type: functional, organism-based; settings: RH, U2OS
Outline: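 T. gondii parasites engineered to express luciferase; drug sensitivity read by luminescence.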

[15] = ST_JUDE: Cytotoxicity using luciferase to measure ATP as an indicator of the viability of human Burkitt''s lymphoma lymphoblast cells (Raji); type: toxicity, cell-based
[16] = tested on: Plasmodium falciparum; test: ST_JUDE: Cytotoxicity against Plasmodium falciparum D10 transfected with yeast DHOD; type: functional, organism-based

Compound	EC50 [8] [µM]	EC50 [9] [µM]	EC50 [1] [µM]	EC50 [2] [µM]	EC50 [3] [µM]	EC50 [4] [µM]	EC50 [5] [µM]	EC50 [6] [µM]	EC50 [7] [µM]	EC50 [10] [µM]	EC50 [11] [µM]	EC50 [12] [µM]	EC50 [13] [µM]	EC50 [14] [µM]	EC50 [15] [µM]	EC50 [16] [µM]
COc1ccc(NC(=O)C2c3ccccc3C(=O)N(C3CCCC3)C2c2cccs2)cc1 (stereo not given)	1.22	0.979	> 40.7	6.53	1.23	1.97	> 10.5	> 17.4	> 40.7	1.11	1.17	1.02	> 40.7	> 22.3	> 40.7	1.41
CN(C)c1cc[n+](CC(=O)c2ccc(Br)cc2)cc1	1.5	1.09	> 30.8	> 29.6	1.61	> 7.92	> 7.92	> 13.2	> 30.8	1.03	2.61	> 7.92	> 30.8	> 16.9	> 30.8	4.3
O=[N+]([O-])c1ccc2c(c1)c1ccccc1n2Cc1ccccc1O	1.25	1.26	> 35.3	24.5	1.3	2.32	3.7	> 15.1	> 35.3		1.07	> 9.06	> 35.3	> 19.3	18.2	1.8
CC(C)CN1C(=O)c2ccccc2C(C(=O)Nc2cccc(C#N)c2)C1c1cccs1 (stereo not given)	0.0809	0.0584	> 46.8	3.18	0.271	0.351	0.196	> 20.1	> 46.8	0.161	0.232	0.296	> 46.8	> 25.7	> 46.8	0.366
CC(C)(C)NC(=O)c1cn(C2CCCCC2)cc(C(=O)NC2CCN(Cc3ccccc3)C2)c1=O (stereo not given)	4.09	0.658	> 28.7	19.9	0.787	0.704	2.14	> 12.3	> 28.7	0.507	1.98	4.84	> 28.7	> 15.7	> 28.7	1.53
CC(C)CN1C(=O)c2ccccc2C(C(=O)Nc2cccc(C(F)(F)F)c2)C1c1cccs1 (stereo not given)			> 47.2	3.3				> 20.2	> 47.2				37.7	> 25.9	> 47.2	
CC(C)CN1C(=O)c2ccccc2C(C(=O)Nc2ccc(F)c(Cl)c2)C1c1cccs1 (stereo not given)	0.173	0.0897	> 42.3	2.62	0.378	1.39	0.152	> 18.1	> 42.3	0.421	0.421	1.68	38.1	> 23.2	> 42.3	1.31

Now from value to compound, other results behind:

EC50 [8] [µM]	EC50 [9] [µM]	Compound	EC50 [1] [µM]	EC50 [2] [µM]	EC50 [3] [µM]	EC50 [4] [µM]	EC50 [5] [µM]	EC50 [6] [µM]	EC50 [7] [µM]	EC50 [10] [µM]	EC50 [11] [µM]	EC50 [12] [µM]	EC50 [13] [µM]	EC50 [14] [µM]	EC50 [15] [µM]	EC50 [16] [µM]
0.0261	0.0286	CCN(CC)Cc1cc(Nc2ccnc3cc(Cl)ccc23)ccc1O	> 40.2	> 38.6	0.0443	0.0325	0.012	> 17.2	> 40.2	0.0744	0.0426	0.045	> 40.2	> 22.1	> 40.2	0.0499
0.989	0.0333	Cc1ccc(N2C(N)=NC(N)=NC2(C)C)cc1	> 34.9	> 33.5	0.0214	0.0151	0.729	> 15	> 34.9	2.03	0.676	> 8.97	> 34.9	5.71	> 34.9	0.785
0.804	0.858	CCOC(=O)c1cnc2c(OC)cccc2c1Nc1ccc(OC)c(OC)c1	> 45.1	> 43.2	0.476	> 11.6	2.7	> 19.3	> 45.1	0.676	0.651	0.865	> 45.1	> 24.7	> 45.1	> 11.6
